High-throughput results (PubChem BioAssay)
Shown are actives, neighbours in structure and some others; about 1.1% of the full set was active somewhere.
Furin inh: blocks human furin protease activity | AID 463115 | inhibition, % at 20 µM or 30 µM | purified furin, fluorogenic substrate cleavage | P09958 | hit rate 0.061% among 220,000; in the data active means inhibition above about 25%
m-calpain inh: blocks pig calpain II enzyme activity. hit rate 0.37% among 220,000. purified calpain II, fluorogenic peptide substrate, 30 min. inhibition, % at 16 µM. AID 1236;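 active means inhibition above about 50%, limit read from the data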
p47phox inh: p47phox (human) inhibition; hit rate 0.53% among 220,000; p47phox/p22phox peptide binding, fluorescence polarization, 2 h; P14598; AID 1274; inhibition, % at 24.7 µM;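 active means inhibition above about 30%, limit read from the data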;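 further: 0% = p47phox with labelled peptide and 100% = labelled peptide alone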
Target sequence (P14598 whole entry, looked up): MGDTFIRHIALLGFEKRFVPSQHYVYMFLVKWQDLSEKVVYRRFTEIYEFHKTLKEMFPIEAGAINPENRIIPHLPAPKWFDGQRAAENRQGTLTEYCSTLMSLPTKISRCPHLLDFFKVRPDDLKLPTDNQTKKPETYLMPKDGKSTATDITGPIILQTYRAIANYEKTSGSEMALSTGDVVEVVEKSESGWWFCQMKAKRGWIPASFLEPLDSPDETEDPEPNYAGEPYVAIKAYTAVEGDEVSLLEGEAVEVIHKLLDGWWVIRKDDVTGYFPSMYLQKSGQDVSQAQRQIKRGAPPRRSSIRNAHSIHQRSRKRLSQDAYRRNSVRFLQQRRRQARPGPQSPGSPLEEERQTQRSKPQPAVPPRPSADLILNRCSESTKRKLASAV
RBBP9 inh: blocks human serine hydrolase RBBP9. AID 1515. inhibition, % at 7.94 µM. recombinant RBBP9, FP-Rh probe fluorescence polarization. hit rate 0.2% among 220,000;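 active means inhibition above the campaign mean of all tested compounds plus 3 SD, cut at about 14% in these data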;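 further: plate controls were DMSO wells with RBBP9 for no effect and wells lacking RBBP9 protein for full effect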
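System: RBBP9 protein / Quantity: 2.5 µM RBBP9 dispensing solution, before mixing / Also added: Serine-hydrolase probe FP-Rh, 375 nM pre-mixing / Dosing: 7.94 µM single dose, 0.794% DMSO / Timing: enzyme-compound preincubation 30 min, then probe labeling 45 min, 25 °C / Signal: FP readout at 525/598 nm / Controls: DMSO-treated enzyme wells and wells lacking RBBP9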
RBBP9 inh conf: confirmation of human RBBP9 inhibitors | shares compounds with RBBP9 inh | recombinant RBBP9, FP-Rh probe fluorescence polarization | inhibition, % at 7.94 µM | hit rate 36% among 410 | AID 1537;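 active means inhibition above the hit cutoff derived for the primary screen, cut at about 15% in these data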;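 further: 0% = RBBP9 with DMSO and 100% = wells lacking RBBP9 protein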
An asterisk follows results filed as active; i = inactive; x = no result given.

SMILES	Furin inh	m-calpain inh	p47phox inh	RBBP9 inh	RBBP9 inh conf
Cc1ccc(NC(=S)NC(C)CCc2ccccc2)cc1C (stereo not drawn)	-24.7	63.7*	-2.5	-8.3	x
O=C(Cc1ccsc1)Nc1ccc(S(=O)(=O)C(F)F)cc1	-22.6	27.3	1.2	-3.4	x
NC1=NC(=O)CC(C(=O)NCc2ccccc2)S1 (stereo not drawn)	-15.1	17.5	-5.2	14.5*	9.0
CCN(CC)CCCNc1oc(-c2ccccc2[N+](=O)[O-])nc1C#N	-22.0	-0.5	-8.1	4.4	x
CCn1c(=O)[nH]c2cc(C(=O)Nc3cc(C)cc(C)c3)ccc2c1=O	-21.3	-54.8	-5.0	-12.6	x
CCOc1ccc(C(=O)NC(=S)Nc2ccc(NC(=O)c3ccco3)c(C)c2)cc1[N+](=O)[O-]	-13.2	17.1	-2.8	-5.7	x
O=C1C(=O)N(C2CCCC2)C(=O)N1Cc1c(F)cccc1Cl	-2.6	13.3	-2.1	-4.1	x
CCOC(=O)c1c(C)n(C)c2cc([N+](=O)[O-])c(O)c([N+](=O)[O-])c12	2.5	17.3	-4.7	-4.4	x
Cc1cccc(N2CCN(C(=O)c3ccc4nc[nH]c4c3)CC2)c1C	-8.9	19.1	-11.1	3.3	x
CC(C)c1cc(C(=O)Nc2cccc(Cl)c2)no1	-4.3	28.9	-6.7	-4.5	x
O=C(/C=N/O)Nc1ccc2sc3ccccc3c2c1	-14.1	18.0	-12.8	53.2*	71.9*
CCCNS(=O)(=O)c1cc(Cl)ccc1OC	-7.3	-28.4	-3.2	-5.8	x
Cn1cc(C(F)(F)F)nc1-c1ccc(OCC(O)CNCCOc2ccc(O)c(C(N)=O)c2)cc1 (stereo not drawn)	-18.3	-111.4	10.5	x	x
COc1ccc(/C=C/C=C2\NC(=S)NC2=O)cc1	-14.3	29.6	-14.6	-10.6	x
Cc1ccccc1OCCCC(=O)Nc1nccs1	-6.4	-26.9	-17.2	-6.8	x
CC(C)CNC(C(=O)Nc1ccc([N+](=O)[O-])cc1Br)c1ccccc1 (stereo not drawn)	-18.4	-2.2	4.2	-10.5	x
Cc1cc(C)n(-c2ccc(Cl)c(C(=O)O)c2)n1	-13.7	-8.2	1.2	-1.8	x
O=C(CC1Nc2cccc3cccc(c23)NC1=O)Nc1ccccc1 (stereo not drawn)	-6.1	22.9	-10.8	16.1*	11.6
O=C(C/C=N\OCc1ccc([N+](=O)[O-])cc1)Nc1ccc(Cl)cc1	-17.4	-1.3	1.4	-1.3	x
O=S(=O)(NCc1ccccc1F)c1cccc(S(=O)(=O)N2CCOCC2)c1	-24.4	-12.6	-10.9	-6.8	x
CCC(=O)NC1=C(Cl)C(=O)C(NC(=O)CC)=C(Cl)C1=O	-17.0	-19.9	49.6*	58.7*	64.9*
CCOC(=O)C1CCCN(C(=S)Nc2ccc(F)cc2)C1 (stereo not drawn)	-13.8	-3.7	1.0	23.2*	0.2
Cc1noc(C)c1S(=O)(=O)Nc1ccc(C(=O)N2CCC(C)CC2)cc1	-18.5	4.0	-4.9	18.2*	6.8
COc1ccc(O)c(C=Nc2cc(NC(C)=O)c(Cl)cc2Cl)c1	-18.1	15.6	7.9	15.2*	3.6
Cc1nnc(Sc2cc(NCCO)c([N+](=O)[O-])c3nonc23)s1	-11.9	82.3*	5.8	17.9*	24.2*
SMILES	Furin inh	m-calpain inh	p47phox inh	RBBP9 inh	RBBP9 inh conf
O=C1NC(=O)C2(COC(c3ccccc3Cl)OC2)S1 (stereo not drawn)	-19.9	-3.3	-10.7	-5.6	x
O=C(CSc1nc(-c2ccccc2)cc(=O)[nH]1)N1CCc2ccccc21	-20.5	-73.3	-8.9	15.8*	0.2
CCN(CC)c1ccc(NC(=O)c2ccc3c(c2)c(C)c(C)n3C)cc1	-19.1	-45.1	-75.4	30.0*	28.1*
COc1cc(/C=N/Nc2ccc(F)cc2F)cc(OC)c1O	-5.3	1.4	3.4	17.1*	53.2*
COC(=O)C1=C(C)N(CCc2ccc(OC)cc2)C(=O)C1	-16.5	17.8	91.8*	-2.2	x
CCOc1cc(-c2ccc(N)c(OCC)c2)ccc1N	-29.6	-29.4	-11.4	16.3*	28.7*
CCO[C@H]1OC(C(N)=O)=C[C@@H](C2CCCCC2)[C@@H]1CCCO	-20.8	4.4	x	-1.3	x
Cc1ccc(S(=O)(=O)NCc2ccc(C(=O)N3CCN(Cc4ccccc4)CC3)cc2)cc1	-7.2	8.5	-12.8	-7.2	x
O=C(c1ccco1)N(Cc1ccc([N+](=O)[O-])cc1)c1ccc(Br)cc1	-11.5	20.6	1.6	10.7	x
O=C(CN1CCNCC1)Nc1ccc(Oc2ccccc2)cc1	-4.3	0.0	-3.3	15.3*	23.6*
Cc1cnc([N+](=O)[O-])n1CCOC(=O)NC(=O)c1ccccc1Cl	-16.3	10.3	x	14.5*	8.1
COc1cc(C2C(C(=O)OC(C)C)=C(C)Nc3[nH]c(=O)[nH]c(=O)c32)ccc1O (stereo not drawn)	-9.9	14.6	-3.4	17.1*	5.3
